# In ChEMBL document CHEMBL4732114, “Design and structural optimization of novel 2H-benzo[h]chromene derivatives that target AcrB and reverse bacterial multidrug resistance” (Eur J Med Chem, 2021):
# Experiments:
# [1] = molecular target: T1, Multidrug efflux pump subunit AcrB (Escherichia coli (strain K12)) (UniProt P31224); assay: Inhibition of AcrB in multidrug-resistant Escherichia coli BW25113 assessed as potentiation of tetraphenylphosphonium-induced antibacterial activity by measuring tetraphenylphosphonium MIC at 32 ug/ml by checkerboard titration method (reference value: 1024 ug/ml); conditions: dose 32.0 µg/ml
# T1 sequence (whole entry): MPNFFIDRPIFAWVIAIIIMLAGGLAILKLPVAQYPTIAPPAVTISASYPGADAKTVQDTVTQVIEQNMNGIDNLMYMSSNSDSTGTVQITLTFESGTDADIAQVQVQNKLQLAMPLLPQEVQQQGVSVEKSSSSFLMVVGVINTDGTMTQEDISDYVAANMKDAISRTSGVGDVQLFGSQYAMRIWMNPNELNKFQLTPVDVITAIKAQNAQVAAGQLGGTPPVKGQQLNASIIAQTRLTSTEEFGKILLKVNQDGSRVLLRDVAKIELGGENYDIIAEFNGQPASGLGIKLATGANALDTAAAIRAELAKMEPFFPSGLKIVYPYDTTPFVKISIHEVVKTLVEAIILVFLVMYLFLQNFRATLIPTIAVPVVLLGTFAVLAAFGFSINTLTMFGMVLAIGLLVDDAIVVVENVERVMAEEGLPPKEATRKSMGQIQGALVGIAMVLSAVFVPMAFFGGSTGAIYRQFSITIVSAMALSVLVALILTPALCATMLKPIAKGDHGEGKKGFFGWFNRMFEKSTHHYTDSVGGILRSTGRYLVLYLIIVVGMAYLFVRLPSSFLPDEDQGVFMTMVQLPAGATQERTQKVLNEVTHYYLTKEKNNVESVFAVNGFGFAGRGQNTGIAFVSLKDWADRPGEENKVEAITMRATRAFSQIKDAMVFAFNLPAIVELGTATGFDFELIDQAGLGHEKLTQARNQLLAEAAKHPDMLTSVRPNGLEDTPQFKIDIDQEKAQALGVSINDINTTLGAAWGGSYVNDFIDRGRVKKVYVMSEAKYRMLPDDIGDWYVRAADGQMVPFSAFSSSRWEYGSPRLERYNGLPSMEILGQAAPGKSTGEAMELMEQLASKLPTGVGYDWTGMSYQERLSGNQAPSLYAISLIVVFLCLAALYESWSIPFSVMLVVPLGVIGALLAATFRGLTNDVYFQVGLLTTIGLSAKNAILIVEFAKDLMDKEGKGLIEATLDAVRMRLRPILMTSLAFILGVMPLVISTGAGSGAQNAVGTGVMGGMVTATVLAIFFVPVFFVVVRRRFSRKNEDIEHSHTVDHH
# [2] = molecular target: T1, Multidrug efflux pump subunit AcrB (Escherichia coli (strain K12)); assay: Inhibition of AcrB in multidrug-resistant Escherichia coli BW25113 assessed as potentiation of chloramphenicol-induced antibacterial activity by measuring chloramphenicol MIC at 8 ug/ml by checkerboard titration method (reference value: 8 ug/ml); conditions: dose 8.0 µg/ml
# [3] = molecular target: T1, Multidrug efflux pump subunit AcrB (Escherichia coli (strain K12)); conditions: Escherichia coli BW25113; dose 32.0 µg/ml
# [4] = molecular target: T1, Multidrug efflux pump subunit AcrB (Escherichia coli (strain K12)); assay: Inhibition of AcrB in multidrug-resistant Escherichia coli BW25113 assessed as potentiation of chloramphenicol-induced antibacterial activity by measuring chloramphenicol MIC at 128 ug/ml by checkerboard titration method (reference value: 8 ug/ml); conditions: dose 128.0 µg/ml
# [5] = molecular target: T1, Multidrug efflux pump subunit AcrB (Escherichia coli (strain K12)); assay: Inhibition of AcrB in multidrug-resistant Escherichia coli BW25113 assessed as potentiation of levofloxacin-induced antibacterial activity by measuring levofloxacin MIC at 64 ug/ml by checkerboard titration method (reference value: 0.06 ug/ml); conditions: dose 64.0 µg/ml
# [6] = Toxicity in multidrug-resistant Escherichia coli BW25113 assessed as growth inhibition by two-fold broth dilution method
# [7] = molecular target: T1, Multidrug efflux pump subunit AcrB (Escherichia coli (strain K12)); assay: Inhibition of AcrB in multidrug-resistant Escherichia coli BW25113 assessed as potentiation of erythromycin-induced antibacterial activity by measuring erythromycin MIC at 8 ug/ml by checkerboard titration method (reference value: 64 ug/ml); conditions: dose 8.0 µg/ml
# [8] = molecular target: T1, Multidrug efflux pump subunit AcrB (Escherichia coli (strain K12)); assay: Inhibition of AcrB in multidrug-resistant Escherichia coli BW25113 assessed as potentiation of chloramphenicol-induced antibacterial activity by measuring chloramphenicol MIC at 64 ug/ml by checkerboard titration method (reference value: 8 ug/ml); conditions: dose 64.0 µg/ml
# [9] = molecular target: T1, Multidrug efflux pump subunit AcrB (Escherichia coli (strain K12)); assay: Inhibition of AcrB in multidrug-resistant Escherichia coli BW25113 assessed as potentiation of erythromycin-induced antibacterial activity by measuring erythromycin MIC at 64 ug/ml by checkerboard titration method (reference value: 64 ug/ml); conditions: dose 64.0 µg/ml
# [10] = molecular target: T1, Multidrug efflux pump subunit AcrB (Escherichia coli (strain K12)); conditions: Escherichia coli BW25113; dose 16.0 µg/ml
# [11] = Toxicity in multidrug-resistant Escherichia coli BW25113 harboring AcrB deletion mutant assessed as growth inhibition by two-fold broth dilution method
# Cell membrane [12] = assay: Induction of inner membrane permeabilization in wild type Escherichia coli BW25113 assessed as perturbation of proton motive force at 32 ug/ml measured after 10 mins in presence of CCCP and glucose by Di0C2(3) probe based fluorescence assay; conditions: escherichia coli bw25113, 10 min, dose 32 µg/ml
# Procedure, shortened: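 Cell suspensions were left untreated or exposed to 8-128 µg/mL compound for 10 min. DiOC₂(3) was then added and fluorescence followed to a plateau. Cells were re-energized with 0.5% glucose, and the rise in fluorescence was read as membrane-potential build-up. CCCP was added last to dissipate the potential.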
# [13] = molecular target: T1, Multidrug efflux pump subunit AcrB (Escherichia coli (strain K12)); assay: Inhibition of AcrB in multidrug-resistant Escherichia coli BW25113 assessed as potentiation of tetraphenylphosphonium-induced antibacterial activity by measuring tetraphenylphosphonium MIC at 128 ug/ml by checkerboard titration method (reference value: 1024 ug/ml); conditions: dose 128.0 µg/ml
# [14] = molecular target: T1, Multidrug efflux pump subunit AcrB (Escherichia coli (strain K12)); assay: Inhibition of AcrB in multidrug-resistant Escherichia coli BW25113 assessed as potentiation of levofloxacin-induced antibacterial activity by measuring levofloxacin MIC at 16 ug/ml by checkerboard titration method (reference value: 0.06 ug/ml); conditions: dose 16.0 µg/ml
# Cell membrane [15] = assay: Induction of outer membrane permeabilization in wild type Escherichia coli BW25113 assessed as increase in nitrocefin hydrolysis at 128 ug/ml in presence of CCCP by spectroscopic analysis; conditions: dose 128 µg/ml
# Procedure, shortened: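 Intact E. coli were treated with 10 μM CCCP to block nitrocefin efflux, then given compound, nothing, or polymyxin B as permeabilizer control. Nitrocefin was added, and hydrolysis by periplasmic β-lactamase was followed as the rise in absorbance at 490 nm. Duplicate experiments were run on different days.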
Structure (SMILES),MIC [1],MIC [2],MIC [3],MIC [4],MIC [5],MIC [6],MIC [7],MIC [8],MIC [9],MIC [10],MIC [11],Activity (Cell membrane [12]),MIC [13],MIC [14],Activity (Cell membrane [15])
Cc1ccccc1COc1cccc2c3c(c(-c4nnco4)cc12)CCC(C)(C)O3,512 µg/mL,8 µg/mL,16 µg/mL,8 µg/mL,0.06 µg/mL,> 512 µg/mL,64 µg/mL,8 µg/mL,32 µg/mL,16 µg/mL,> 128 µg/mL,Not Active,256 µg/mL,0.06 µg/mL,
CC(C)NCCOc1ccc2c(c1)OC(C)(C)CC2=O,1020 µg/mL,8 µg/mL,16 µg/mL,8 µg/mL,0.03 µg/mL,> 512 µg/mL,64 µg/mL,8 µg/mL,64 µg/mL,16 µg/mL,> 128 µg/mL,,1020 µg/mL,0.03 µg/mL,Not Active
CC1(C)CCc2c(Cn3cnnn3)cc3c(OCc4ccc([N+](=O)[O-])cc4)cccc3c2O1,1020 µg/mL,8 µg/mL,16 µg/mL,8 µg/mL,0.06 µg/mL,> 512 µg/mL,64 µg/mL,8 µg/mL,64 µg/mL,16 µg/mL,> 128 µg/mL,,512 µg/mL,0.06 µg/mL,Not Active
COc1cccc(COc2cccc3c4c(c(-c5nnco5)cc23)CCC(C)(C)O4)c1,1020 µg/mL,8 µg/mL,16 µg/mL,8 µg/mL,0.06 µg/mL,> 512 µg/mL,64 µg/mL,8 µg/mL,64 µg/mL,16 µg/mL,> 128 µg/mL,,512 µg/mL,0.06 µg/mL,Not Active
CC1(C)CCc2c(-c3nnco3)cc3c(OCc4ccc([N+](=O)[O-])cc4)cccc3c2O1,1020 µg/mL,8 µg/mL,16 µg/mL,4 µg/mL,0.06 µg/mL,> 512 µg/mL,64 µg/mL,8 µg/mL,32 µg/mL,16 µg/mL,> 128 µg/mL,,1020 µg/mL,0.06 µg/mL,
CC1(C)CCc2c(Cn3cnnn3)cc3c(OCc4ccc(OC(F)(F)F)cc4)cccc3c2O1,1020 µg/mL,8 µg/mL,16 µg/mL,4 µg/mL,0.06 µg/mL,> 512 µg/mL,64 µg/mL,8 µg/mL,64 µg/mL,16 µg/mL,> 128 µg/mL,,1020 µg/mL,0.06 µg/mL,Not Active
